The source made the active and inactive calls. No cut-off for these calls is given here.
Legend:
[1] = Half life in mouse at 3 mg/kg, iv; type: ADME, organism-based; conditions: in vivo
[2] = molecular target: T1, Bromodomain-containing protein 4 (Homo sapiens, UniProt O60885); assay: Binding affinity to His-tagged BRD4 BD1-BD2 (K57 to K550 residues) (unknown origin) after 1 hr by Alexa-647-conjugated probe based TR-FRET assay
[3] = Oral bioavailability in mouse at 10 mg/kg; type: ADME, organism-based; conditions: in vivo
Mus musculus = assay: Unbound AUC in mouse at 10 mg/kg, po; type: ADME, organism-based; conditions: in vivo
[4] = molecular target: T1, Bromodomain-containing protein 4; assay: Inhibition of BRD4 (unknown origin) expressed in human H1299 cells co-expressing HPV16-LCR/E2 after 24 hrs by Bright Glo-luciferase reporter gene assay; type: cell-based
Outline: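 Target-engagement reporter in an H1299-derived line carrying a stably integrated E2 expression cassette and an HPV-LCR-driven luciferase reporter. The read-out is BRD4-dependent E2-mediated transcriptional repression. EC50 is the mean of two measurements.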

Liver = assay: Unbound intrinsic clearance in mouse liver microsomes; type: ADME, microsome
MX1 = assay: Antiproliferative activity against human MX1 cells incubated over 72 hrs by Cell Titre Glo luminescence assay; type: functional, cell-based; conditions: MX1, 72 h
Outline: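 Triple-negative breast cancer line MX-1 grown 3 days with compound. Proliferation read with the CellTiter-Glo kit. EC50 is the mean of two measurements.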

[5] = Permeability of the compound; type: physicochemical; conditions: not told; read-out: permeability
[6] = molecular target: T1, Bromodomain-containing protein 4; assay: Binding affinity to Ile,Leu,Val,Met-[13C-methyl]-labelled BRD4 BD2 (352 to 457 residues) (unknown origin) expressed in Escherichia coli BL21 (DE3) by NMR method

Row | SMILES | Ki [2] [µM] | EC50 [4] [µM] | other results
1 | CCS(=O)(=O)Nc1ccc(Oc2ccc(F)cc2)c(-c2cn(C)c3c(=O)[nH]ccc23)c1 | 0.0055 | 0.047 | half-life [1]: 5.6 h; bioavailability [3]: 33%; fAUC (Mus musculus): 0.06 µM·h
2 | Cc1[nH]c(-c2ccccc2Oc2ccccc2)c2cc[nH]c(=O)c12 | 0.45 | 0.7 | 
3 | Cn1cc(-c2ccccc2Oc2ccccc2)c2cc[nH]c(=O)c21 | 0.12 | 1.1 | CL free (Liver): 106700 mL/min/kg; EC50 (MX1): 0.58 µM; Papp [5]: 13 ×10⁻⁶ cm/s
4 | Cc1[nH]c(-c2cc(S(C)(=O)=O)ccc2Oc2ccc(F)cc2F)c2c1C(=O)CCC2 | 0.46 | 1.4 | CL free (Liver): 1400 mL/min/kg; EC50 (MX1): 0.57 µM
5 | Cc1[nH]c(-c2cc(N)ccc2Oc2ccccc2)c2c1C(=O)CCC2 | 0.21 | 0.3 | EC50 (MX1): 0.23 µM
6 | CCNC(=O)c1ccc(Oc2ccccc2)c(-c2[nH]c(C)c3c2CCCC3=O)c1 | 0.25 | 1.4 | EC50 (MX1): 1.4 µM
7 | Cn1cc(-c2cc(CS(C)(=O)=O)ccc2Oc2ccc(F)cc2F)c2cc[nH]c(=O)c21 | 0.011 | 0.04 | CL free (Liver): 400 mL/min/kg; Papp [5]: 40 ×10⁻⁶ cm/s
8 | Cc1[nH]c(-c2cc(S(C)(=O)=O)ccc2Oc2ccc(F)cc2F)c2cn[nH]c(=O)c12 | 0.077 | 0.75 | CL free (Liver): 617 mL/min/kg; EC50 (MX1): 0.39 µM; Papp [5]: 12 ×10⁻⁶ cm/s
9 | Cc1[nH]c(-c2cc(NS(C)(=O)=O)ccc2Oc2ccccc2)c2cn[nH]c(=O)c12 | 0.03 | 0.18 | 
10 | Cc1[nH]c(-c2cc(NS(C)(=O)=O)ccc2Oc2ccccc2)cc1C(N)=O | 0.28 | 1.4 | 
11 | CCS(=O)(=O)Nc1ccc(Oc2ccc(F)cc2F)c(-c2cn(C)c3c(=O)[nH]ccc23)c1 | 0.011 |  | 
12 | Cc1[nH]c(-c2cc(NS(C)(=O)=O)ccc2Oc2ccc(F)cc2F)c2cn[nH]c(=O)c12 | 0.016 | 0.28 | CL free (Liver): > 250 mL/min/kg; EC50 (MX1): 0.092 µM; Papp [5]: 6.1 ×10⁻⁶ cm/s
13 | Cc1[nH]c(-c2ccccc2N)c2c1C(=O)CCC2 | 9.5 | 7.1 | 
14 | Cc1[nH]c(-c2ccccc2Oc2ccccc2)c2nc[nH]c(=O)c12 | 1.1 | 1.6 | CL free (Liver): > 6170 mL/min/kg; EC50 (MX1): 1.2 µM; Papp [5]: 100 ×10⁻⁶ cm/s
15 | Cc1[nH]c(-c2ccccc2N)cc1C(N)=O | 22 | > 10 | EC50 (MX1): > 10 µM
16 | CC(=O)c1cc(-c2ccccc2N)[nH]c1C | 21 |  | Activity [6]: Active
17 | Cc1[nH]c(-c2cc(NS(C)(=O)=O)ccc2Oc2ccccc2)c2c1C(=O)NCC2 | 0.041 | 0.12 | 
18 | CCS(=O)(=O)Nc1ccc(Oc2ccccc2)c(-c2[nH]c(C)c3c(=O)[nH]ncc23)c1 | 0.01 | 0.075 | CL free (Liver): 800 mL/min/kg; EC50 (MX1): 0.052 µM; Papp [5]: 9.5 ×10⁻⁶ cm/s
19 | Cc1[nH]c(-c2cc(NS(C)(=O)=O)ccc2Oc2ccc(F)cc2F)c2c1C(=O)CCC2 | 0.097 | 0.075 | 

Row | SMILES | Ki [2] [µM] | EC50 [4] [µM] | other results
20 | Cc1[nH]c(-c2ccccc2Oc2ccccc2)cc1C(N)=O | 0.27 | 0.45 | 
21 | Cc1[nH]c(-c2cc(NS(C)(=O)=O)ccc2Oc2ccc(F)cc2F)c2c1C(=O)NCC2 | 0.084 | 0.42 | 
22 | Cc1[nH]c(-c2c(N)cccc2Oc2ccccc2)cc1C(N)=O | 1.6 | 2.1 | 
23 | Cc1[nH]c(-c2ccccc2)cc1C(N)=O | 12 |  | 
24 | COC(=O)c1ccc(Oc2ccccc2)c(-c2[nH]c(C)c3c2CCCC3=O)c1 | 0.091 | 2 | 
25 | Cc1[nH]c(-c2ccccc2Oc2ccccc2)c2cn[nH]c(=O)c12 | 0.037 | 0.22 | 
26 | Cn1cc(-c2cc(NS(C)(=O)=O)ccc2Oc2ccc(F)cc2F)c2cc[nH]c(=O)c21 | 0.017 | 0.046 | 
27 | CCOC(=O)c1[nH]c(C)c2c1CCCC2=O | 25 |  | Activity [6]: Active
28 | Cc1[nH]c(-c2cc(NS(C)(=O)=O)ccc2Oc2ccc(F)cc2F)cc1C(N)=O | 0.37 | 2.3 | 
29 | Cc1[nH]c(-c2ccccc2Nc2ccccc2)cc1C(N)=O | 0.45 | 2.8 | 
30 | Cc1[nH]c(-c2ccccc2Oc2ccccc2)c2c1C(=O)NCC2 | 0.34 | 0.28 | 
31 | Cc1[nH]c(-c2ccccc2Oc2ccccc2)c2c1C(=O)CCC2 | 0.44 | 0.28 | 
32 | Cn1cc(-c2cc(S(C)(=O)=O)ccc2Oc2ccccc2)c2cc[nH]c(=O)c21 | 0.017 | 0.091 | 
33 | COC(=O)C[C@@H]1N=C(c2ccc(Cl)cc2)c2c(sc(C)c2C)-n2c(C)nnc21 | 0.017 |  | 
34 | Cc1[nH]c(-c2ccccc2Oc2ccc(Cl)cc2)cc1C(N)=O | 0.41 | 0.28 | 
35 | Cc1[nH]c(-c2cc(S(C)(=O)=O)ccc2Oc2ccc(F)cc2F)cc1C(N)=O | 2.2 | 4.5 | CL free (Liver): 100 mL/min/kg; EC50 (MX1): 3.2 µM
36 | Cc1[nH]c(-c2cc(N)ccc2Oc2ccccc2)cc1C(N)=O | 0.42 | 0.88 | 
37 | Cc1[nH]c(-c2cc(NS(C)(=O)=O)ccc2Oc2ccccc2)c2nc[nH]c(=O)c12 | 0.15 | 0.41 | 

— ChEMBL document CHEMBL4038268, “Methylpyrrole inhibitors of BET bromodomains” (Bioorg Med Chem Lett, 2017)
